In ChEMBL document CHEMBL4311965, “Antimicrobial activity of amphipathic α,α-disubstituted β-amino amide derivatives against ESBL - CARBA producing multi-resistant bacteria; effect of halogenation, lipophilicity and cationic character” (Eur J Med Chem, 2019):
≈ marks a conversion by molar mass, not a printed value.

Assays:
[1] = tested on: Corynebacterium glutamicum; test: Antibacterial activity against Corynebacterium glutamicum ATCC 13032 cultured in MHB medium assessed as no bacterial growth incubated at 20 degC for 24 hrs by microdilution susceptibility test; assay type: functional; settings: ATCC 13032, 24 h
Outline: (§1)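 Broth microdilution per CLSI M07-A9 with modifications. Inoculum about 2.5–3 x 10⁴ cells/mL in Mueller-Hinton broth, mixed 1:1 with test derivative. DMSO stocks diluted in double-distilled water, final DMSO <1%. Incubation 24 h at 37 °C (20 °C for C. glutamicum). Growth and sterility controls included; oxytetracycline reference.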

Pseudomonas aeruginosa [2] = test: Antibacterial activity against multidrug-resistant Pseudomonas aeruginosa 50692172 producing New Delhi metallo-beta-lactamase-1 cultured in MHB medium assessed as reduction in bacterial growth incubated for 24 hrs by microdilution susceptibility test; assay type: functional; settings: Pseudomonas aeruginosa, 50692172, 24 h
Outline: (§2)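 Broth microdilution per CLSI M07-A9 (modified). Working solutions made from concentrated DMSO stocks kept at r.t., diluted in double-distilled water, final DMSO <1%. Inoculum 1–1.2 x 10⁶ cells/mL in Mueller-Hinton broth, mixed 1:1 with compound. 37 °C, 24 h, four parallels. Read as OD₆₀₀. Where precipitation left residual OD, the point of major OD decrease was taken as the inhibitory concentration.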

Escherichia coli [3] = test: Antibacterial activity against multidrug-resistant Escherichia coli 50579417 producing oxcillinase-48 cultured in MHB medium assessed as reduction in bacterial growth incubated for 24 hrs by microdilution susceptibility test; assay type: functional; settings: Escherichia coli, 50579417, 24 h; outline: as §2
Staphylococcus aureus = test: Antibacterial activity against Staphylococcus aureus ATCC 9144 cultured in MHB medium assessed as no bacterial growth incubated at 37 degC for 24 hrs by microdilution susceptibility test; assay type: functional; settings: ATCC 9144, 24 h; outline: as §1
Pseudomonas aeruginosa [4] = test: Antibacterial activity against multidrug-resistant Pseudomonas aeruginosa K34-7 producing Verona integron encoded metallo beta-lactamse-2 cultured in MHB medium assessed as reduction in bacterial growth incubated for 24 hrs by microdilution susceptibility test; assay type: functional; settings: K34-7, 24 h; outline: as §2
[5] = Selectivity index, ratio of EC50 for hemolytic activity against human RBC to MIC for antibacterial activity against Escherichia coli ATCC 25922; assay type: toxicity; settings: human red blood cells (RBC)
Outline: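 Selectivity index is the RBC haemolysis EC50 divided by the MIC against the E. coli or S. aureus reference strain.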

Acinetobacter baumannii [6] = test: Antibacterial activity against multidrug-resistant Acinetobacter baumannii K47-42 producing oxcillinase-23 cultured in MHB medium assessed as reduction in bacterial growth incubated for 24 hrs by microdilution susceptibility test; assay type: functional; settings: K47-42, 24 h; outline: as §2
MRC5 = test: Cytotoxicity against human MRC5 cells assessed as reduction in cell viability incubated for 4 hrs by CellTiter 96 Aqueous One Solution Reagent based assay; settings: MRC5, 4 h
Outline: (§3)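 HepG2 and MRC-5 cells seeded at 35 000 and 15 000 cells/well respectively, then held overnight at 37 °C, 5% CO₂. Compounds in serum-free MEM Earle's applied for 4 h. MTS reagent (CellTiter 96 AQueous One) added for a further 1 h, absorbance read at 485 nm. Survival expressed relative to medium (negative) and Triton X-100 (positive) controls.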

Escherichia coli [7] = test: Antibacterial activity against multidrug-resistant Escherichia coli 50639799 producing Verona integron encoded metallo beta-lactamse-29 cultured in MHB medium assessed as reduction in bacterial growth incubated for 24 hrs by microdilution susceptibility test; assay type: functional; settings: Escherichia coli, 50639799, 24 h; outline: as §2
HepG2 = test: Cytotoxicity against human HepG2 cells assessed as reduction in cell viability incubated for 4 hrs by CellTiter 96 Aqueous One Solution Reagent based assay; settings: HepG2, 4 h; outline: as §3
Acinetobacter baumannii [8] = test: Antibacterial activity against multidrug-resistant Acinetobacter baumannii K63-58 producing oxcillinase-23 cultured in MHB medium assessed as reduction in bacterial growth incubated for 24 hrs by microdilution susceptibility test; assay type: functional; settings: K63-58, 24 h; outline: as §2
Pseudomonas aeruginosa [9] = test: Antibacterial activity against multidrug-resistant Pseudomonas aeruginosa 50692520 producing Verona integron encoded metallo beta-lactamse cultured in MHB medium assessed as reduction in bacterial growth incubated for 24 hrs by microdilution susceptibility test; assay type: functional; settings: Pseudomonas aeruginosa, 50692520, 24 h; outline: as §2
Enterococcus faecium [10] = test: Antibacterial activity against multidrug-resistant Enterococcus faecium TUH50-22 cultured in BHIB medium assessed as reduction in bacterial growth incubated for 24 hrs by microdilution susceptibility test; assay type: functional; settings: TUH50-22, 24 h
Outline: (§4)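 Enterococci grown in Brain Heart Infusion broth, otherwise broth microdilution per CLSI M07-A9 (modified). Concentrated DMSO stocks kept at r.t. and diluted in double-distilled water, final DMSO <1%. Inoculum 1–1.2 x 10⁶ cells/mL mixed 1:1 with compound. 37 °C, 24 h, four parallels. OD₆₀₀ read-out, lowest concentration with no growth.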

Escherichia coli [11] = test: Antibacterial activity against Escherichia coli ATCC 25922 cultured in MHB medium assessed as no bacterial growth incubated at 37 degC for 24 hrs by microdilution susceptibility test; assay type: functional; settings: ATCC 25922, 24 h; outline: as §1
Erythrocyte = test: Hemolytic activity against human RBC incubated for 1 hr; assay type: cell-based
Outline: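 Heparinized human blood washed three times in warm PBS and set to 10% hct. Erythrocytes at 1% v/v final, with compound in PBS (DMSO <1%), shaken 1 h at 37 °C and then centrifuged. Supernatant absorbance read at 405 and 545 nm after PBS background subtraction. Haemolysis taken relative to 1% Triton X-100. Three independent replicates, EC50 averaged.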

Enterococcus faecium [12] = test: Antibacterial activity against multidrug-resistant Enterococcus faecium 50758899 cultured in BHIB medium assessed as reduction in bacterial growth incubated for 24 hrs by microdilution susceptibility test; assay type: functional; settings: Enterococcus faecium, 50758899, 24 h; outline: as §4
[13] = Aqueous solubility of the compound in DMSO; assay type: physicochemical

| Structure (SMILES) | MIC [1] [µg/mL] | MIC (Pseudomonas aeruginosa [2]) [µg/mL] | MIC (Escherichia coli [3]) [µg/mL] | MIC (Staphylococcus aureus) [µg/mL] | MIC (Pseudomonas aeruginosa [4]) [µg/mL] | selectivity ratio [5] | MIC (Acinetobacter baumannii [6]) [µg/mL] | EC50 (MRC5) [µg/mL] | MIC (Escherichia coli [7]) [µg/mL] | EC50 (HepG2) [µg/mL] | MIC (Acinetobacter baumannii [8]) [µg/mL] | MIC (Pseudomonas aeruginosa [9]) [µg/mL] | MIC (Enterococcus faecium [10]) [µg/mL] | MIC (Escherichia coli [11]) [µg/mL] | EC50 (Erythrocyte) [µg/mL] | MIC (Enterococcus faecium [12]) [µg/mL] | solubility [13] |
| --- | --- | --- | --- | --- | --- | --- | --- | --- | --- | --- | --- | --- | --- | --- | --- | --- | --- |
| N=C(N)NCCNC(=O)C(CNC(=N)N)(Cc1cc(C(F)(F)F)cc(C(F)(F)F)c1)Cc1cc(C(F)(F)F)cc(C(F)(F)F)c1 | 0.5 (≈ 0.749 µM) | 32 (≈ 47.9 µM) | 32 (≈ 47.9 µM) | 2 (≈ 3 µM) | 32 (≈ 47.9 µM) | 50 | > 32 | > 64 | 16 (≈ 24 µM) | > 64 | > 32 | 16 (≈ 24 µM) | 4 (≈ 5.99 µM) | 4 (≈ 5.99 µM) | 201 (≈ 301 µM) | 8 (≈ 12 µM) |  |
| NCCNCC(CN)(Cc1cc(C(F)(F)F)cc(C(F)(F)F)c1)Cc1cc(C(F)(F)F)cc(C(F)(F)F)c1 | 1 (≈ 1.76 µM) | 16 (≈ 28.1 µM) | 8 (≈ 14 µM) | 4 (≈ 7.02 µM) | 32 (≈ 56.2 µM) | 6 | 8 (≈ 14 µM) | 14 (≈ 24.6 µM) | 8 (≈ 14 µM) | 7 (≈ 12.3 µM) | 8 (≈ 14 µM) | 32 (≈ 56.2 µM) | 4 (≈ 7.02 µM) | 4 (≈ 7.02 µM) | 23 (≈ 40.4 µM) | 8 (≈ 14 µM) |  |
| NCCNCC(CN)(Cc1ccccc1Br)Cc1ccccc1Br | 2 (≈ 4.39 µM) | 32 (≈ 70.3 µM) | 16 (≈ 35.1 µM) | 16 (≈ 35.1 µM) | 32 (≈ 70.3 µM) | 13 | 16 (≈ 35.1 µM) | 8 (≈ 17.6 µM) | 16 (≈ 35.1 µM) | 18 (≈ 39.5 µM) | 16 (≈ 35.1 µM) | 16 (≈ 35.1 µM) | 16 (≈ 35.1 µM) | 16 (≈ 35.1 µM) | 209 (≈ 459 µM) | 16 (≈ 35.1 µM) |  |
| N#CC(Cc1cc(C(F)(F)F)cc(C(F)(F)F)c1)(Cc1cc(C(F)(F)F)cc(C(F)(F)F)c1)C(=O)NCCN | 8 (≈ 13.8 µM) | > 32 | > 32 | 16 (≈ 27.6 µM) | > 32 | 9 | > 32 | 12 (≈ 20.7 µM) | > 32 | 20 (≈ 34.5 µM) | > 32 | > 32 | 8 (≈ 13.8 µM) | 32 (≈ 55.2 µM) | 282 (≈ 487 µM) | 8 (≈ 13.8 µM) | Soluble |
| NCCNC(=O)C(CN)(Cc1ccc(F)c2ccccc12)Cc1ccc(F)c2ccccc12 | 2 (≈ 4.47 µM) | > 32 | 8 (≈ 17.9 µM) | 4 (≈ 8.94 µM) | > 32 | 19 | 16 (≈ 35.8 µM) | 4 (≈ 8.94 µM) | 16 (≈ 35.8 µM) | 12 (≈ 26.8 µM) | 16 (≈ 35.8 µM) | > 32 | 8 (≈ 17.9 µM) | 4 (≈ 8.94 µM) | 74 (≈ 165 µM) | 8 (≈ 17.9 µM) | Soluble |
| NCCNCC(CN)(Cc1cc(Br)cc(Br)c1)Cc1cc(Br)cc(Br)c1 | 1 (≈ 1.63 µM) | 32 (≈ 52.2 µM) | 16 (≈ 26.1 µM) | 2 (≈ 3.26 µM) | 16 (≈ 26.1 µM) | 6 | 16 (≈ 26.1 µM) | 15 (≈ 24.5 µM) | 8 (≈ 13 µM) | 12 (≈ 19.6 µM) | 8 (≈ 13 µM) | 32 (≈ 52.2 µM) | 4 (≈ 6.52 µM) | 4 (≈ 6.52 µM) | 24 (≈ 39.1 µM) | 4 (≈ 6.52 µM) |  |
